Assay results published in ChEMBL document CHEMBL1649368, “Novel isatinyl thiosemicarbazones derivatives as potential molecule to combat HIV-TB co-infection” (Eur J Med Chem, 2011).
Values after ≈ are worked out from the molar mass of the structure shown.

How the values were obtained:
[1] = tested on: Human immunodeficiency virus 1; assay: Antiviral activity against HIV1 3B infected in human MT4 cells assessed as protection against virus-induced cytopathogenicity after 5 days by microtiter plate analysis; format: functional, organism-based; conditions: Human immunodeficiency virus 1, 3B, MT4, 120 h
In short: (§1)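 MT-4 cells were grown in RPMI-1640 DM with 10% heat-inactivated calf serum and gentamicin. HIV-1 IIIB (100 CCID50) or mock infection was run in parallel with compounds in triplicate, at 37 °C and 5% CO2 for 5 days. Viability was read by MTT spectrophotometry. EC50 was the 50% reduction in virus cytopathic effect; CC50 was the 50% loss of mock-infected cell viability.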

[2] = Cytotoxicity against human MT4 cells after 5 days by spectrophotometry; format: cell-based; in short: as §1
[3] = tested on: Mycobacterium tuberculosis; assay: Antimycobacterial activity against Mycobacterium tuberculosis H37Ra by agar dilution method; format: functional
In short: (§2)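 Log-phase MTB was tested by agar dilution on Middlebrook 7H11 with OADC, following NCCLS guidance. MIC was the lowest concentration giving complete growth inhibition, determined in triplicate.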

[4] = tested on: Mycobacterium tuberculosis; assay: Antimycobacterial activity against Mycobacterium tuberculosis H37Ra assessed as inhibition of bacterial growth in log phase by agar dilution method; format: functional; in short: as §2
[5] = tested on: Mycobacterium tuberculosis; assay: Antimycobacterial activity against Mycobacterium tuberculosis H37Ra assessed as inhibition of bacterial growth in dormant phase; format: functional
In short: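 MTB grown in 7H9 with glycerol, OADC and Tween 80 at 37 °C with rolling to OD600 ~0.6, then washed and held in PBS 6 weeks at 37 °C. Starved cells (~1×10^7 in 1 mL PBS) were exposed to compounds in DMSO at various concentrations for 7 days with shaking. After washing, dilutions were plated on antibiotic-free 7H11 and counted after 4 weeks. MIC was complete growth inhibition, in triplicate.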

Row | Compound | EC50 [1] | CC50 at 120 h [2] | MIC [3] | MIC [4] | MIC [5]
1 | O=C1/C(=N\NC(=S)NO)c2cc(F)ccc2N1CN1CCOCC1 | 61.4 µM | 465 µM | 4.41 µM (≈ 1.56 µg/mL) |  | 
2 | Cc1ccc2c(c1)/C(=N/NC(=S)NO)C(=O)N2CN1CCN(c2ccccc2)CC1 | 19.3 µM | 420 µM | 14.7 µM (≈ 6.25 µg/mL) |  | 
3 | CCn1cc(C(=O)O)c(=O)c2cc(F)c(N3CCN(CN4C(=O)/C(=N\NC(=S)NO)c5cc(F)ccc54)C(C)C3)c(F)c21 (stereo not given) | 9.93 µM | 187 µM | 0.65 µM (≈ 0.401 µg/mL) | 0.65 µM (≈ 0.401 µg/mL) | 36.9 µM (≈ 22.8 µg/mL)
4 | CONC(=S)N/N=C1\C(=O)N(CN2CCN(c3c(F)cc4c(=O)c(C(=O)O)cn(C5CC5)c4c3OC)CC2C)c2ccc(C)cc21 (stereo not given) | 1.86 µM | 154 µM | 0.31 µM (≈ 0.202 µg/mL) | 0.31 µM (≈ 0.202 µg/mL) | 17.8 µM (≈ 11.6 µg/mL)
5 | CCn1cc(C(=O)O)c(=O)c2cc(F)c(N3CCN(CN4C(=O)/C(=N\NC(=S)NO)c5cc(C)ccc54)C(C)C3)c(F)c21 (stereo not given) | 11.7 µM | 244 µM | 0.65 µM (≈ 0.399 µg/mL) | 0.64 µM (≈ 0.393 µg/mL) | 34.6 µM (≈ 21.2 µg/mL)
6 | CONC(=S)N/N=C1\C(=O)N(CN(C)C)c2ccc(F)cc21 | 37.8 µM | 560 µM | 9.62 µM (≈ 3.13 µg/mL) |  | 
7 | O=C(O)c1cn(C2CC2)c2cc(N3CCN(CN4C(=O)/C(=N\NC(=S)NO)c5cc(Cl)ccc54)CC3)c(F)cc2c1=O | 33.4 µM | 229 µM | 2.54 µM (≈ 1.56 µg/mL) |  | 
8 | COc1ccc(N2CCN(CN3C(=O)/C(=N\NC(=S)NO)c4cc(Cl)ccc43)CC2)cc1 | 21.3 µM | 279 µM | 13.2 µM (≈ 6.25 µg/mL) |  | 
9 | CCn1cc(C(=O)O)c(=O)c2cc(F)c(N3CCN(CN4C(=O)/C(=N\NC(=S)NOC)c5cc(Cl)ccc54)C(C)C3)c(F)c21 (stereo not given) | 9.26 µM | 180 µM | 1.2 µM (≈ 0.778 µg/mL) |  | 
10 | CCn1cc(C(=O)O)c(=O)c2cc(F)c(N3CCN(CN4C(=O)/C(=N\NC(=S)NO)c5cc(Cl)ccc54)CC3)cc21 | 27.2 µM | 186 µM | 1.3 µM (≈ 0.783 µg/mL) |  | 
11 | CCn1cc(C(=O)O)c(=O)c2cc(F)c(N3CCN(CN4C(=O)/C(=N\NC(=S)NOC)c5cc(F)ccc54)CC3)cc21 | 10.5 µM | 144 µM | 0.67 µM (≈ 0.402 µg/mL) | 4.25 µM (≈ 2.55 µg/mL) | 17 µM (≈ 10.2 µg/mL)
12 | CONC(=S)N/N=C1\C(=O)N(CN2CCN(c3cc4c(cc3F)c(=O)c(C(=O)O)cn4C3CC3)CC2)c2ccc(Cl)cc21 | 11 µM | 143 µM | 0.64 µM (≈ 0.402 µg/mL) |  | 
13 | COc1c(N2CCN(CN3C(=O)/C(=N\NC(=S)NO)c4cc(Cl)ccc43)C(C)C2)c(F)cc2c(=O)c(C(=O)O)cn(C3CC3)c12 (stereo not given) | 15.3 µM | 234 µM | 1.19 µM (≈ 0.783 µg/mL) |  | 
14 | CONC(=S)N/N=C1\C(=O)N(CN2CCN(c3cc4c(cc3F)c(=O)c(C(=O)O)cn4C3CC3)CC2)c2ccc(F)cc21 | 11.4 µM | 255 µM | 0.31 µM (≈ 0.19 µg/mL) |  | 
15 | NNC(=O)c1ccncc1 [ISONIAZID] |  |  |  | 0.36 µM (≈ 0.0494 µg/mL) | 182 µM (≈ 25 µg/mL)
16 | CCN(CC)CN1C(=O)/C(=N\NC(=S)NOC)c2cc(Cl)ccc21 | 58.4 µM | 454 µM | 16.9 µM (≈ 6.25 µg/mL) |  | 
17 | O=C1/C(=N\NC(=S)NO)c2cc(Cl)ccc2N1CN1CCN(c2ccc(Cl)cc2)CC1 | 11.1 µM | 268 µM | 13 µM (≈ 6.25 µg/mL) |  | 
18 | CCN(CC)CN1C(=O)/C(=N\NC(=S)NO)c2cc(C)ccc21 | 57.6 µM | 534 µM | 11.8 µM (≈ 3.97 µg/mL) |  | 
19 | Cc1ccc2c(c1)/C(=N/NC(=S)NO)C(=O)N2CN1CCOCC1 | 93.6 µM | 572 µM | 8.96 µM (≈ 3.13 µg/mL) |  | 
20 | CONC(=S)N/N=C1\C(=O)N(CN2CCN(c3ccc(OC)cc3)CC2)c2ccc(Cl)cc21 | 13.1 µM | 221 µM | 12.8 µM (≈ 6.25 µg/mL) |  | 
21 | CCn1cc(C(=O)O)c(=O)c2cc(F)c(N3CCN(CN4C(=O)/C(=N\NC(=S)NOC)c5cc(C)ccc54)C(C)C3)c(F)c21 (stereo not given) | 5.74 µM | 156 µM | 1.24 µM (≈ 0.778 µg/mL) |  | 
22 | CN(C)CN1C(=O)/C(=N\NC(=S)NO)c2cc(Cl)ccc21 | 130 µM | 610 µM | 76.3 µM (≈ 25 µg/mL) |  | 
23 | CONC(=S)N/N=C1\C(=O)N(CN2CCN(c3c(F)cc4c(=O)c(C(=O)O)cn(C5CC5)c4c3OC)CC2C)c2ccc(F)cc21 (stereo not given) | 1.88 µM | 171 µM | 0.15 µM (≈ 0.0984 µg/mL) |  | 
24 | CN(C)CN1C(=O)/C(=N\NC(=S)NO)c2cc(F)ccc21 | 47.2 µM | 599 µM | 10.1 µM (≈ 3.13 µg/mL) |  | 
25 | CONC(=S)N/N=C1\C(=O)N(CN2CCN(c3ccc(OC)cc3)CC2)c2ccc(F)cc21 | 12.7 µM | 276 µM | 6.14 µM (≈ 2.9 µg/mL) |  | 
26 | CCn1cc(C(=O)O)c(=O)c2cc(F)c(N3CCN(CN4C(=O)/C(=N\NC(=S)NOC)c5cc(C)ccc54)CC3)cc21 | 11.4 µM | 238 µM | 1.31 µM (≈ 0.78 µg/mL) |  | 
